Measurements as given in ChEMBL document CHEMBL5532688, “Carltonine-derived compounds for targeted butyrylcholinesterase inhibition” (RSC Med Chem, 2024).
The source made the active and inactive calls. The calls are words filed in the database; no cut-off is given here.

The compounds below were run against T1, Cholinesterase (Homo sapiens, UniProt P06276) (assay: Reversible binding affinity to human BChE using butyrylthiocholine iodide as substrate assessed as reduction in Vmax at 0.445 to 1.400 micromol/L preincubated for 5 min followed by substrate addition and measured after 1 mins by Lineweaver-Burk plot analysis). Settings: dose 0.445-1.4 µmol/L, time 6.0 min.
T1 sequence (P06276 whole entry): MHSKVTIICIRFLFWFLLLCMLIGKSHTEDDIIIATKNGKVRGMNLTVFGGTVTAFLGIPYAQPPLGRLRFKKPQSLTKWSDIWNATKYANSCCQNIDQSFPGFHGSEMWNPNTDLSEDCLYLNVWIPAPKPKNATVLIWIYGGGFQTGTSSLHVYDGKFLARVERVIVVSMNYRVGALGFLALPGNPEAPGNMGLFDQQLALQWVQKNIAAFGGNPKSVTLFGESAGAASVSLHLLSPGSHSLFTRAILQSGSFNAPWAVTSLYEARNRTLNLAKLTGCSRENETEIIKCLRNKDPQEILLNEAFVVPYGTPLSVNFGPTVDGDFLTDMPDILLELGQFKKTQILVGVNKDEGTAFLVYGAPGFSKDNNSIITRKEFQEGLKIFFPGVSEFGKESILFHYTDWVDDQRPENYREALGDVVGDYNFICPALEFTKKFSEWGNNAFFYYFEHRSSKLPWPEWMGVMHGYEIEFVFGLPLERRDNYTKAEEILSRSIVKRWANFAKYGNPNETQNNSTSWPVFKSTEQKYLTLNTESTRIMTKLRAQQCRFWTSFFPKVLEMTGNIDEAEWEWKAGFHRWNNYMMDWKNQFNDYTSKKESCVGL
Procedure, shortened: (§1)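 Recombinant human BChE at final activity 0.002 U/μL in phosphate buffer. […] Km, Vmax, Ki and Ki' came from nonlinear regression of velocity curves. Lineweaver–Burk plots were drawn by linear regression.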
In the case of `CCCN(CCc1ccc(O)cc1)Cc1ccc(OCc2ccccc2)cc1`, the Activity is reported as “Active”.

These compounds were tested against T2, Acetylcholinesterase (Homo sapiens, UniProt P22303) (assay: Inhibition of human AChE using acetylthiocholine iodide as substrate at 10 uM incubated for 1 mins by spectrophotometric Ellman's method). Settings: not given.
T2 sequence (P22303 whole entry): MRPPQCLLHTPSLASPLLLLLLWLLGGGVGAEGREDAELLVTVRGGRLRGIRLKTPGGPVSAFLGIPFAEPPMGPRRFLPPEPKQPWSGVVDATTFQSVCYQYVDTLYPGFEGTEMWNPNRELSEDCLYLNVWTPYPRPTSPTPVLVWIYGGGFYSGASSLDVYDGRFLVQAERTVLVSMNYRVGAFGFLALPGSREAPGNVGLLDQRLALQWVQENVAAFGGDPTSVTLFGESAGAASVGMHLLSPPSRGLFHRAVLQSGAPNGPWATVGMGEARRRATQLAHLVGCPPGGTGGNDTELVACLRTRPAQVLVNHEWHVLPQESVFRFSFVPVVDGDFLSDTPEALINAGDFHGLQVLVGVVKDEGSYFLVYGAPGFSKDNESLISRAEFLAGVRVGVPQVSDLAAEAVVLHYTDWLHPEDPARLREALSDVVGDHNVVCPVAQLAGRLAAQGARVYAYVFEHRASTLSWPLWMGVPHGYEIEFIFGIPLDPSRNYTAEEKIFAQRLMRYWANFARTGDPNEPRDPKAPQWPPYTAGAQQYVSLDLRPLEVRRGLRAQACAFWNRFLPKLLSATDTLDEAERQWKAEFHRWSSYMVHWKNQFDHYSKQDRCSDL
Procedure, shortened: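 Recombinant human AChE, modified Ellman assay; compound in DMSO (single 10 μM screen) preincubated 5 min with enzyme and 5 mM DTNB in pH 7.4 phosphate buffer. […] Triplicate.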
In the case of `C=CCOc1ccc(CCNCc2cccc(OCc3ccccc3)c2)cc1`, the inhibition is reported as “inactive”.
`c1ccc(CNCc2cccc(OCc3ccccc3)c2)cc1` was tested, and the inhibition was “inactive”.
For `COc1ccc(CCNCc2cccc(OCc3ccccc3)c2)cc1`, the inhibition was “inactive”.
With `CCCN(CCc1ccccc1)Cc1cccc(OCc2ccccc2)c1` the inhibition was “inactive”.
With `COc1ccc(CCNCc2ccc(OCc3ccccc3)cc2)cc1` the inhibition was “inactive”.
`CCN(CCc1ccccc1)Cc1cccc(OCc2ccccc2)c1` was tested, and the inhibition was “inactive”.
For `c1ccc(COc2ccc(CNCCc3ccccn3)cc2)cc1`, the inhibition was “inactive”.
In the case of `C=CCN(CCc1ccccc1)Cc1cccc(OCc2ccccc2)c1`, the inhibition is reported as “inactive”.
In the case of `CCCN(Cc1ccccc1)Cc1ccc(OCc2ccccc2)cc1`, the inhibition is reported as “inactive”.
For `Clc1cccc(NCc2cccc(OCc3ccccc3)c2)c1`, the inhibition was “inactive”.
`c1ccc(CCCNCc2ccc(OCc3ccccc3)cc2)cc1` was tested, and the inhibition was “inactive”.
`COc1ccccc1CCNCc1cccc(OCc2ccccc2)c1` was tested, and the inhibition was “inactive”.
With `Clc1ccc(CCNCc2ccc(OCc3ccccc3)cc2)cc1` the inhibition was “inactive”.
For `CC(CNCc1ccc(OCc2ccccc2)cc1)c1ccccc1` (stereo not given), the inhibition was “inactive”.
`c1ccc(CCCNCc2cccc(OCc3ccccc3)c2)cc1` was tested, and the inhibition was “inactive”.
For `COc1cccc(CCNCc2cccc(OCc3ccccc3)c2)c1`, the inhibition was “inactive”.
For `COc1cccc(CCNCc2ccc(OCc3ccccc3)cc2)c1`, the inhibition was “inactive”.
In the case of `C=CCN(CCc1ccc(O)cc1)Cc1cccc(OCc2ccccc2)c1`, the inhibition is reported as “inactive”.
For `C=CCN(CCCc1ccccc1)Cc1cccc(OCc2ccccc2)c1`, the inhibition was “inactive”.
For `CCCN(CCCc1ccccc1)Cc1cccc(OCc2ccccc2)c1`, the inhibition was “inactive”.
For `Oc1ccc(CCNCc2ccc(OCc3ccccc3)cc2)cc1`, the inhibition was “inactive”.
`CCCOc1ccc(CCN(CCC)Cc2ccc(OCc3ccccc3)cc2)cc1` was tested, and the inhibition was “inactive”.
In the case of `CCN(Cc1ccccc1)Cc1cccc(OCc2ccccc2)c1`, the inhibition is reported as “inactive”.
With `c1ccc(COc2ccc(CNCc3ccccn3)cc2)cc1` the inhibition was “inactive”.
`CCCN(CCCc1ccccc1)Cc1ccc(OCc2ccccc2)cc1` was tested, and the inhibition was “inactive”.
In the case of `c1ccc(CCNCc2cccc(OCc3ccccc3)c2)cc1`, the inhibition is reported as “inactive”.
`CCCN(Cc1ccc(OCc2ccccc2)cc1)C(C)CCc1ccccc1` (stereo not given) was tested, and the inhibition was “inactive”.
For `CCN(Cc1ccc(OCc2ccccc2)cc1)C(C)CCc1ccccc1` (stereo not given), the inhibition was “inactive”.
For `C=CCN(Cc1ccccc1)Cc1cccc(OCc2ccccc2)c1`, the inhibition was “inactive”.
`CCCN(CCc1ccc(O)cc1)Cc1ccc(OCc2ccccc2)cc1` was tested, and the inhibition was “inactive”.
In the case of `C=CCOc1ccc(CCN(CC=C)Cc2cccc(OCc3ccccc3)c2)cc1`, the inhibition is reported as “inactive”.
`CC(CCc1ccccc1)NCc1ccc(OCc2ccccc2)cc1` (stereo not given) was tested, and the inhibition was “inactive”.
For `COc1ccccc1CCNCc1ccc(OCc2ccccc2)cc1`, the inhibition was “inactive”.
For `c1ccc(CCNCc2ccc(OCc3ccccc3)cc2)cc1`, the inhibition was “inactive”.
With `c1ccc(CCCCNCc2ccc(OCc3ccccc3)cc2)cc1` the inhibition was “inactive”.
With `COc1ccc(CNCc2cccc(OCc3ccccc3)c2)cc1OC` the inhibition was “inactive”.
`CCN(CCCc1ccccc1)Cc1cccc(OCc2ccccc2)c1` was tested, and the inhibition was “inactive”.
`CCN(Cc1ccccc1)Cc1ccc(OCc2ccccc2)cc1` was tested, and the inhibition was “inactive”.
In the case of `CC(CNCc1cccc(OCc2ccccc2)c1)c1ccccc1` (stereo not given), the inhibition is reported as “inactive”.
In the case of `Oc1ccc(CCNCc2cccc(OCc3ccccc3)c2)cc1`, the inhibition is reported as “inactive”.
With `c1ccc(CNCc2ccc(OCc3ccccc3)cc2)cc1` the inhibition was “inactive”.

Each compound was assayed against T1, Cholinesterase (assay: Reversible binding affinity to human BChE using butyrylthiocholine iodide as substrate assessed as reduction in Km at 0.445 to 1.400 micromol/L preincubated for 5 min followed by substrate addition and measured after 1 mins by Lineweaver-Burk plot analysis). Settings: dose 0.445-1.4 µmol/L, time 6.0 min.
Procedure, shortened: as §1
For `CCCN(CCc1ccc(O)cc1)Cc1ccc(OCc2ccccc2)cc1`, the Activity was “Active”.

What follows are compounds tested against T1, Cholinesterase (assay: Inhibition of human BChE using butyrylthiocholine iodide as substrate incubated for 1 mins by spectrophotometric Ellman's method). Settings: not given.
With `C=CCOc1ccc(CCN(CC=C)Cc2ccc(OCc3ccccc3)c(OC)c2)cc1` the IC50 was greater than 10 µM.

The compounds below were run against T2, Acetylcholinesterase (assay: Inhibition of human AChE using acetylthiocholine iodide as substrate incubated for 1 mins by spectrophotometric Ellman's method). Settings: not given.
Procedure, shortened: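 Modified Ellman assay on recombinant human AChE (acetylthiocholine) or human BChE (butyrylthiocholine). Enzyme, 5 mM DTNB and DMSO compound dilutions at several concentrations preincubated 5 min in pH 7.4 phosphate buffer. Reaction started with 10 mM substrate, ΔA read at 412 nm for 1 min. IC50 is the mean ± SEM of three independent runs, each in triplicate.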
`CN(CCc1ccc(O)cc1)Cc1cc2c(cc1-c1cccc3c1N(C)CC3)OCO2` showed an IC50 greater than 100 µM.
